Experimental data: ChEMBL document CHEMBL1126924, “R2 C-terminal peptide inhibition of mammalian and yeast ribonucleotide reductase” (J Med Chem, 1993)
One block for each compound: values may come before it.

How the values were obtained:
[1] = target: T1, Ribonucleoside-diphosphate reductase large subunit (Mus musculus, UniProt P07742); experiment: Inhibitory activity of compound against mammalian ribonucleotide reductase; Range is 48-58
T1 sequence (P07742 whole entry): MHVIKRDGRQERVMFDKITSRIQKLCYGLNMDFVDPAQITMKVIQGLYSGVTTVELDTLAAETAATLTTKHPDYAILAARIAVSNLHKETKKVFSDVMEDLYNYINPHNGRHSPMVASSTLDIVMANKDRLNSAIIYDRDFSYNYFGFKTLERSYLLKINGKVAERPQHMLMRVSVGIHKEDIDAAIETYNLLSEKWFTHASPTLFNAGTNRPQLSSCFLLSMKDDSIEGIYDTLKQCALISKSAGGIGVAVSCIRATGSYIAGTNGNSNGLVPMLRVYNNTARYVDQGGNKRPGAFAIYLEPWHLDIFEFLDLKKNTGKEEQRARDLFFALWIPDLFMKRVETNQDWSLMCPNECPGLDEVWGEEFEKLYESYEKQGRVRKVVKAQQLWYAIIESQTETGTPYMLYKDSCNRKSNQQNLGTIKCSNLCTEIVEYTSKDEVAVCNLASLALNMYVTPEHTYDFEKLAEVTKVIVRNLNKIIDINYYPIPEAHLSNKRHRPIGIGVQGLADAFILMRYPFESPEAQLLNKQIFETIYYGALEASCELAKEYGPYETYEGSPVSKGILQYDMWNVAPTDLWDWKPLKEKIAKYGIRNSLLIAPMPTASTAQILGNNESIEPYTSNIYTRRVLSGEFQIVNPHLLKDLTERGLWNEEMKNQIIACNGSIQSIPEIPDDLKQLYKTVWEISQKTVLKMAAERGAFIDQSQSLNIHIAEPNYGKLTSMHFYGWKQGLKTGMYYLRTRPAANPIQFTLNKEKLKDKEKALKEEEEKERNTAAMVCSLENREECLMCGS
How it was run: (§1)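 Calf thymus R1 (1 μg) with cloned mouse R2 (2 μg) expressed in E. coli from pET-M2. CDP reduction was run at 35 °C with DTT as reductant. [³H]dCDP was separated on aminophenylboronate and counted by scintillation.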

[2] = target: T1, Ribonucleoside-diphosphate reductase large subunit; experiment: Inhibitory activity of compound against mammalian ribonucleotide reductase; Range is 450-620; how it was run: as §1
[3] = target: T1, Ribonucleoside-diphosphate reductase large subunit; experiment: Inhibitory activity of compound against mammalian ribonucleotide reductase; Range is 29-30; how it was run: as §1
[4] = target: T1, Ribonucleoside-diphosphate reductase large subunit; experiment: Inhibitory activity of compound against mammalian ribonucleotide reductase; Range is 8-20; how it was run: as §1
[5] = target: T1, Ribonucleoside-diphosphate reductase large subunit; experiment: Inhibitory activity of compound against mammalian ribonucleotide reductase; Range is 9-15; how it was run: as §1
[6] = target: T1, Ribonucleoside-diphosphate reductase large subunit; experiment: Inhibitory activity of compound against mammalian ribonucleotide reductase; Range is 286-336; how it was run: as §1
[7] = target: T1, Ribonucleoside-diphosphate reductase large subunit; experiment: Inhibitory activity of compound against mammalian ribonucleotide reductase; Range is 34-35; how it was run: as §1
[8] = target: T1, Ribonucleoside-diphosphate reductase large subunit; experiment: Inhibitory activity of compound against mammalian ribonucleotide reductase; Range is 32-38; how it was run: as §1
[9] = target: T1, Ribonucleoside-diphosphate reductase large subunit; experiment: Inhibitory activity of compound against mammalian ribonucleotide reductase; Range is 364-460; how it was run: as §1
[10] = target: T1, Ribonucleoside-diphosphate reductase large subunit; experiment: Inhibitory activity of compound against mammalian ribonucleotide reductase; Range is 110-230; how it was run: as §1
[11] = target: Ribonucleoside-diphosphate reductase RR1 (Homo sapiens) (UniProt P23921+Q7LG56+P31350); experiment: Relative inhibitory potency against mammalian ribonucleotide reductase; type: protein-complex assay
[12] = target: T1, Ribonucleoside-diphosphate reductase large subunit; experiment: Inhibitory activity of compound against mammalian ribonucleotide reductase; Range is 35-40; how it was run: as §1
[13] = target: T1, Ribonucleoside-diphosphate reductase large subunit; experiment: Inhibitory activity of compound against mammalian ribonucleotide reductase; Range is 40-42; how it was run: as §1
[14] = target: T1, Ribonucleoside-diphosphate reductase large subunit; experiment: Inhibitory activity of compound against mammalian ribonucleotide reductase; Range is 25-29; how it was run: as §1

IC50 [1]: 48 µM
Compound: CC(=O)N[C@@H](Cc1ccccc1)C(=O)N[C@H](C(=O)N[C@@H](Cc1ccccc1)C(=O)N[C@@H](CC(=O)O)C(=O)N[C@@H](C)C(=O)N[C@@H](CC(=O)O)C(=O)N[C@@H](Cc1ccccc1)C(=O)O)[C@@H](C)O

IC50 [2]: 450 µM
Compound: CC(=O)N[C@@H](Cc1ccccc1)C(=O)N[C@H](C(=O)N[C@@H](CC(C)C)C(=O)N[C@@H](CC(=O)O)C(=O)N[C@@H](C)C(=O)N[C@@H](CCC(=O)O)C(=O)N[C@@H](Cc1ccccc1)C(=O)O)[C@@H](C)O

IC50 [3]: 29 µM
Compound: CC(=O)N[C@@H](Cc1ccccc1)C(=O)N[C@H](C(=O)N[C@@H](CC(C)C)C(=O)N[C@@H](CC(=O)O)C(=O)N[C@@H](C)C(=O)N[C@@H](CC(C)C)C(=O)N[C@@H](Cc1ccccc1)C(=O)O)[C@@H](C)O

IC50 [4]: 8 µM
Compound: CC(=O)N[C@@H](CO)C(=O)N[C@@H](Cc1ccccc1)C(=O)N[C@H](C(=O)N[C@@H](CC(C)C)C(=O)N[C@@H](CC(=O)O)C(=O)N[C@@H](C)C(=O)N[C@@H](CC(=O)O)C(=O)N[C@@H](Cc1ccccc1)C(=O)O)[C@@H](C)O

IC50 [5]: 9 µM
Compound: CC(=O)N[C@@H](CC(N)=O)C(=O)N[C@@H](CO)C(=O)N[C@@H](Cc1ccccc1)C(=O)N[C@H](C(=O)N[C@@H](CC(C)C)C(=O)N[C@@H](CC(=O)O)C(=O)N[C@@H](C)C(=O)N[C@@H](CC(=O)O)C(=O)N[C@@H](Cc1ccccc1)C(=O)O)[C@@H](C)O

IC50 [6]: 286 µM
Compound: CC(=O)N[C@@H](Cc1ccccc1)C(=O)N[C@H](C(=O)N[C@@H](CC(C)C)C(=O)N[C@@H](C)C(=O)N[C@@H](C)C(=O)N[C@@H](CC(=O)O)C(=O)N[C@@H](Cc1ccccc1)C(=O)O)[C@@H](C)O

IC50 [7]: 34 µM
Compound: CC(=O)N[C@@H](Cc1ccccc1)C(=O)N[C@H](C(=O)N[C@@H](CC(C)C)C(=O)N[C@@H](CC(=O)O)C(=O)N[C@@H](C)C(=O)N[C@@H](C)C(=O)N[C@@H](Cc1ccccc1)C(=O)O)[C@@H](C)O

IC50 [8]: 32 µM
Compound: CC(=O)N[C@@H](Cc1ccccc1)C(=O)N[C@H](C(=O)N[C@@H](CC(C)C)C(=O)N[C@@H](CC(=O)O)C(=O)N[C@@H](C)C(=O)N[C@@H](CC(N)=O)C(=O)N[C@@H](Cc1ccccc1)C(=O)O)[C@@H](C)O

IC50 [9]: 364 µM
Compound: CC(=O)N[C@@H](Cc1ccccc1)C(=O)N[C@H](C(=O)N[C@@H](CC(C)C)C(=O)N[C@@H](CC(=O)O)C(=O)N[C@@H](Cc1ccccc1)C(=O)O)[C@@H](C)O

IC50 [10]: 110 µM
Compound: CC(=O)N[C@@H](Cc1ccccc1)C(=O)N[C@H](C(=O)N[C@@H](CC(C)C)C(=O)N[C@@H](CC(=O)O)C(=O)NCC(=O)N[C@@H](CC(=O)O)C(=O)N[C@@H](Cc1ccccc1)C(=O)O)[C@@H](C)O

RI [11]: 24% | IC50 [12]: 35 µM
Compound: Ac-FALDADF-OH

RI [11]: 25% | IC50 [13]: 40 µM
Compound: Ac-FSLDADF-OH

IC50 [14]: 25 µM
Compound: CC(=O)N[C@@H](Cc1ccccc1)C(=O)N[C@H](C(=O)N[C@@H](CC(C)C)C(=O)N[C@@H](CC(N)=O)C(=O)N[C@@H](C)C(=O)N[C@@H](CC(=O)O)C(=O)N[C@@H](Cc1ccccc1)C(=O)O)[C@@H](C)O
